Screens: PubChem, The Scripps Research Institute Molecular Screening Center
CHO parental Ca: ATP-evoked calcium signal inhibitors, parental CHO, primary screen, counter-screen for OX1R antagonist project, cell-based, fluorescence, Fluo-8 calcium dye; 330,000 tested, 0.63% active; AID 463079, 2010; parental CHO-K1, ATP-induced calcium, Fluo-8 fluorescence; inhibition, % at 5.6 µM;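 active = inhibition above that plate's mean sample inhibition plus 3 SD, cut at about 26% in these data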
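material = parental CHO cells | also added = ATP as calcium-mobilizing challenge | dosing = single point at 5.6 µM | detection = intracellular calcium via Fluo-8 no-wash fluorescent dye | read-out = % inhibition | benchmarks = low control ATP plus DMSO, high control DMSO only | repeats = one well per compound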
TAAR1 antag: human TAAR1 antagonists, primary screen, Fluo-8 calcium fluorescence, CHO RD-HGA16 cells. AID 624466, 2012. 360,000 tested, 1.5% active. inhibition, % at 3 µM. antagonist. Trace amine-associated receptor 1 (Homo sapiens), Q96RJ0;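 active = inhibition above a per-plate cutoff, the mean inhibition of test compounds on that plate plus 3 SD, cut at about 49% in these data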
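Test system – hTAAR1-expressing CHO RD-HGA16 cells, Gα16-coupled · Reagent – β-PEA at EC80 concentration, post-compound challenge · Compound dosing – 3 µM, single point · Timing – 140 s kinetic read after compound, 140 s after agonist · Detection – Fluo-8 intracellular calcium dye fluorescence, real-time kinetic reads · Control set – DMSO and EC80 PEA controls · Repeats – n of 1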
OX1R antag-1: antagonists of human orexin 1 receptor (OX1R); 330,000 tested, 1.8% active; AID 485270, 2010; inhibition, % at 6.6 µM; OX1R-expressing cells, FRET antagonist read-out; Orexin/Hypocretin receptor type 1 (Homo sapiens), O43613; in the data active = inhibition mostly above about 38%, no sharp cut-off; inactive = mostly below about 40%
GalR3 antagonist: GalR3 antagonists in HEK293 cells, primary screen, cell-based, fluorescence readout; 360,000 tested, 0.44% active; inhibition, % at 3 µM; HEK293 GalR3-CNG cAMP membrane potential fluorescence; galR3 body fused to GalR1 C-terminus;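 active = inhibition above the screen-wide average plus 3 SD, cut at about 13% in these data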;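 note: forskolin and galanin both at EC90 stimulate the cells; cAMP rise reported by CNG channel membrane potential dye signal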
Target sequence (O60755 1-299 limits assumed): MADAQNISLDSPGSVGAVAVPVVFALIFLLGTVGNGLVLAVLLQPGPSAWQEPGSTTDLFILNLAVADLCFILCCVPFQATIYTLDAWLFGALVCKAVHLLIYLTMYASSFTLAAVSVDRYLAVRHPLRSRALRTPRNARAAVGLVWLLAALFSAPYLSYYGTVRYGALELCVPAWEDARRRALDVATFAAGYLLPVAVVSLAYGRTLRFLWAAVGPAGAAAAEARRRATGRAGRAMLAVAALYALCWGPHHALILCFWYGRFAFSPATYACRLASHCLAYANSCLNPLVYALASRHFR
TAAR1 ag: human TAAR1 agonists, primary screen, Fluo-8 calcium fluorescence, CHO RD-HGA16 cells; Trace amine-associated receptor 1 (Homo sapiens), Q96RJ0; vehicle wells 0%, saturating PEA agonist 100%; activation, % at 3 µM; 360,000 tested, 0.99% active;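 active = activation above the mean activation of all test compounds in the run plus 3 SD, cut at about 38% in these data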
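Assay system – CHO-derived RD-HGA16 cells with stable Gα16 and human TAAR1 · Compound dosing – one-point dosing at 3 µM (nominal) · Incubation – 17-24 h seeding, 75 min 37 °C dye, 30 min RT · Measured by – kinetic Fluo-8 calcium fluorescence · Control set – DMSO vehicle as 0%, PEA at EC100 as 100% · Repeats – single well for each compound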
OX1R antag-2: OX1R (HCRTR1) antagonists, primary screen, fluorescence, CHO/OX1R cells, Fluo-8 calcium, orexin A; Orexin/Hypocretin receptor type 1 (Homo sapiens), O43613; Fluo-8 calcium fluorescence; inhibition, % at 5 µM; 330,000 tested, 0.43% active;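 active = inhibition above its plate's threshold, mean inhibition of all tested compounds on the plate plus 3 SD, cut at about 37% in these data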
OX1R HTRF conf: OX1R (HCRTR1) antagonists, confirmation, cell-based, HTRF; shares compounds with OX1R antag-1; OX1R-expressing cells, HTRF antagonist assay; inhibition, % at 6.6 µM; 1,800 tested, 49% active; AID 492964, 2010; in the data active = inhibition above about 55%;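 note: CHO cells expressing OX1R stimulated with orexin A at about EC80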
CHO-K1 HTRF cnt: signal inhibition in parental CHO-K1 cells, counter-screen for OX1R antagonist project, cell-based, HTRF | shares compounds with OX1R antag-1 | HTRF counterscreen | inhibition, % at 6.6 µM | 1,800 tested, 48% active | AID 493232, 2011; in the data active = inhibition above about 17%
A number is an active result. In the library only some 4.2% were active in any assay of this set; here they are far more common.

Results for O=C1NC2(Nc3ccccc31)C(=O)Nc1ccccc12 (configuration not stated) ?
CHO parental Ca: inactive; TAAR1 antag: inactive; OX1R antag-1: 80; GalR3 antagonist: inactive; TAAR1 ag: inactive; OX1R antag-2: inactive; OX1R HTRF conf: inactive; CHO-K1 HTRF cnt: inactive

How did CC(=O)Nc1ccc(C(=O)OCC(=O)NC(=O)NCc2ccccc2)cc1 do in these assays?
TAAR1 antag: inactive; GalR3 antagonist: inactive; TAAR1 ag: inactive

How did COc1ccc(NC(=O)c2cc3c(=O)n(C)c4ccccc4c3n2C)cc1Cl do in these assays?
CHO parental Ca: inactive; TAAR1 antag: inactive; OX1R antag-1: inactive; GalR3 antagonist: inactive; TAAR1 ag: inactive; OX1R antag-2: inactive

What do the screens show for `Cc1ccc(NC(=O)c2cccc3cccnc23)cc1`?
CHO parental Ca: inactive; TAAR1 antag: inactive; OX1R antag-1: inactive; GalR3 antagonist: inactive; TAAR1 ag: inactive; OX1R antag-2: inactive

Results for COc1ccc(/C=C/C(=O)O/N=C(\N)c2ccccc2)cc1OC ?
CHO parental Ca: inactive; TAAR1 antag: inactive; OX1R antag-1: 81; GalR3 antagonist: inactive; TAAR1 ag: inactive; OX1R antag-2: inactive; OX1R HTRF conf: inactive; CHO-K1 HTRF cnt: inactive

Results for O=C(NCC1CCCO1)c1ccc2c(c1)S(=O)(=O)c1ccccc1C2=O (configuration not stated) ?
CHO parental Ca: inactive; TAAR1 antag: inactive; OX1R antag-1: 81; GalR3 antagonist: inactive; TAAR1 ag: inactive; OX1R antag-2: inactive; OX1R HTRF conf: 61; CHO-K1 HTRF cnt: 63

How did O=C(Nc1cccc(Cl)c1)c1cc(N=Nc2ccc([N+](=O)[O-])cc2Cl)ccc1O do in these assays?
CHO parental Ca: inactive; TAAR1 antag: inactive; OX1R antag-1: 77; GalR3 antagonist: inactive; TAAR1 ag: inactive; OX1R antag-2: inactive; OX1R HTRF conf: 57; CHO-K1 HTRF cnt: 23

How did CCOC(=O)c1cnn(-c2ccccc2)c1NC(=O)CN1CCOCC1 do in these assays?
CHO parental Ca: inactive; TAAR1 antag: inactive; OX1R antag-1: inactive; GalR3 antagonist: inactive; TAAR1 ag: inactive; OX1R antag-2: inactive

Results for N#CCCN(Cc1cccnc1)C(=S)NC(=O)c1ccc(S(=O)(=O)N2CCCC2)cc1 ?
CHO parental Ca: inactive; TAAR1 antag: inactive; OX1R antag-1: inactive; GalR3 antagonist: inactive; TAAR1 ag: inactive; OX1R antag-2: inactive

How did CCCCOc1ccc(-c2nnc(-c3cc[n+](C)cc3)o2)cc1 do in these assays?
CHO parental Ca: inactive; TAAR1 antag: inactive; OX1R antag-1: 102; GalR3 antagonist: inactive; TAAR1 ag: inactive; OX1R antag-2: inactive; OX1R HTRF conf: 88; CHO-K1 HTRF cnt: 74

Results for O=C1c2oc3ccc(Cl)cc3c(=O)c2C(c2ccccn2)N1CCCN1CCOCC1 (configuration not stated) ?
CHO parental Ca: inactive; TAAR1 antag: inactive; OX1R antag-1: inactive; TAAR1 ag: inactive; OX1R antag-2: inactive

How did Cc1cc(C)cc(OCC(=O)NNC(=O)c2ccccn2)c1 do in these assays?
CHO parental Ca: inactive; TAAR1 antag: inactive; OX1R antag-1: inactive; GalR3 antagonist: inactive; TAAR1 ag: inactive; OX1R antag-2: inactive

How did O=C1/C(=C/c2cccs2)SC(=S)N1N1CCOCC1 do in these assays?
CHO parental Ca: inactive; TAAR1 antag: inactive; OX1R antag-1: inactive; GalR3 antagonist: inactive; TAAR1 ag: inactive; OX1R antag-2: inactive

What do the screens show for `O=C(NCCO)c1ccc2c(c1)S(=O)(=O)c1ccccc1C2=O`?
CHO parental Ca: inactive; TAAR1 antag: inactive; OX1R antag-1: 108; GalR3 antagonist: inactive; TAAR1 ag: inactive; OX1R antag-2: inactive; OX1R HTRF conf: 65; CHO-K1 HTRF cnt: 67
